Measurements as given in ChEMBL document CHEMBL5712884, “S-Adenosyl-L-methionine-competitive inhibitors of the histone methyltransferase EZH2 induce autophagy and enhance drug sensitivity in cancer cells” (Anticancer Drugs, 2015).
Calls of active or inactive are those of the source. The rule behind the calls is not given here.

How the values were obtained:
MDA-MB-231 [1] = experiment: […] in human MDA-MB-231 cells assessed as induction of LC3-II accumulation at 1 umol/L for 48 hrs by Western blot analysis; type: functional, cell-based; settings: dose 1.0 µmol/L
MDA-MB-231 [2] = experiment: Induction of autophagy in human MDA-MB-231 cells assessed as induction of LC3-II accumulation at 10 umol/L for 48 hrs by Western blot analysis; settings: dose 10.0 µmol/L
MDA-MB-231 [3] = experiment: Induction of apoptosis in human MDA-MB-231 cells assessed as cleavage of PARP at 0.75 umol/L incubated for 72 hrs by Western blot analysis; type: functional, cell-based; settings: dose 0.75 µmol/L
MDA-MB-231 [4] = experiment: Induction of apoptosis in human MDA-MB-231 cells assessed as cleavage of caspase-3 at 0.75 umol/L incubated for 72 hrs by Western blot analysis; type: functional, cell-based; settings: dose 0.75 µmol/L
HepG2 [5] = experiment: […] in human HepG2 cells assessed as induction of LC3-II accumulation at 10 to 20 umol/L measured after 24 hrs in presence of bafilomycin A1 by Western blot analysis; type: functional, cell-based; settings: dose 10-20 µmol/L
Method in brief: (§1)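 A549 and HepG2 cells drug-treated with or without bafilomycin A1. Lysates made in Tris pH 7.5/NP-40 buffer with protease and phosphatase inhibitors, 25–50 μg run on 7–12% SDS-PAGE, probed for LC3B, ECL detection.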

HepG2 [6] = experiment: Cytotoxicity against human HepG2 cells assessed as effect on cell viability incubated for 72 hrs by MTT analysis; type: functional, cell-based
Method in brief: (§2)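 Cells in DMEM with 10% FBS at 37°C, 5% CO2, plated in 96-well plates and drug-treated for 72 h. MTT 0.5 mg/ml added for 4 h, formazan dissolved in DMSO, absorbance read at 550 nm. Means and SDs; Student's t-test.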

HepG2 [7] = experiment: Potentiation of sorafenib-induced anticancer activity in human HepG2 cells at 10 umol/L measured after 72 hrs by MTT assay; type: functional, cell-based; settings: dose 10.0 µmol/L
Method in brief: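 HepG2 cells given a range of sorafenib doses, with or without 10 μmol/l compound, for 72 h. Viability by MTT (0.5 mg/ml, 4 h, DMSO, A550). Student's t-test against untreated cells.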

MDA-MB-231 [8] = experiment: Induction of autophagy in human MDA-MB-231 cells assessed as induction of LC3-II accumulation at 10 to 20 umol/L incubated for 72 hrs by Western blot analysis; type: functional, cell-based; settings: dose 10-20 µmol/L
HepG2 [9] = experiment: Cytotoxicity against human HepG2 cells assessed as reduction in cell viability at 10 umol/L measured after 72 hrs in presence of class III PI3K inhibitor 3-methyladenine by MTT assay; type: functional, cell-based; settings: dose 10.0 µmol/L
Method in brief: (§3)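 HepG2 and A549 cells pretreated 1 h with 2 mmol/l 3-MA, then exposed to 10 μmol/l compound for 72 h. Viability read by MTT (0.5 mg/ml, 4 h, formazan in DMSO, A550). Means and SDs; Student's t-test against cells without 3-MA.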

A549 [10] = experiment: Cytotoxicity against human A549 cells assessed as reduction in cell viability at 10 umol/L measured after 72 hrs in presence of class III PI3K inhibitor 3-methyladenine by MTT assay; type: functional, cell-based; settings: dose 10.0 µmol/L; method in brief: as §3
MDA-MB-231 [11] = experiment: Induction of autophagy in human MDA-MB-231 cells assessed as induction of LC3-II accumulation at 10 to 20 umol/L incubated for 24 hrs by Western blot analysis; type: functional, cell-based; settings: dose 10-20 µmol/L
MDA-MB-231 [12] = experiment: […] in human MDA-MB-231 cells assessed as induction of LC3-II accumulation at 10 umol/l measured after 24 hrs in presence of class III PI3K inhibitor 3-methyladenine by Western blot analysis; type: functional, cell-based; settings: dose 10.0 µmol/L
MDA-MB-231 [13] = experiment: Induction of autophagy in human MDA-MB-231 cells assessed as formation of autophagic vacuoles by measuring increase in Cyto-ID fluorescence intensity at 10 umol/L by measured after 24 hrs by Cyto-ID/Hoechst 33342 fluorescence microscopic analysis; type: functional, cell-based; settings: dose 10.0 µmol/L
Method in brief: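 MDA-MB-231 cells washed twice in PBS with 5% FBS, then stained with Cyto-ID detection reagent plus Hoechst 33342 for 30 min at 37°C. Cells washed and autophagic vacuoles imaged by fluorescence microscopy.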

[14] = biological target: Histone-lysine N-methyltransferase EZH2 (Homo sapiens) (UniProt Q15910); experiment: Inhibition of EZH2 in human HepG2 cells assessed as reduction in H3K27-me3 level at 10 umol/L incubated for 72 hrs by Western blot analysis; type: cell-based; settings: dose 10.0 µmol/L
Histone-lysine N-methyltransferase EZH2 (Homo sapiens), sequence (Q15910 whole entry, looked up): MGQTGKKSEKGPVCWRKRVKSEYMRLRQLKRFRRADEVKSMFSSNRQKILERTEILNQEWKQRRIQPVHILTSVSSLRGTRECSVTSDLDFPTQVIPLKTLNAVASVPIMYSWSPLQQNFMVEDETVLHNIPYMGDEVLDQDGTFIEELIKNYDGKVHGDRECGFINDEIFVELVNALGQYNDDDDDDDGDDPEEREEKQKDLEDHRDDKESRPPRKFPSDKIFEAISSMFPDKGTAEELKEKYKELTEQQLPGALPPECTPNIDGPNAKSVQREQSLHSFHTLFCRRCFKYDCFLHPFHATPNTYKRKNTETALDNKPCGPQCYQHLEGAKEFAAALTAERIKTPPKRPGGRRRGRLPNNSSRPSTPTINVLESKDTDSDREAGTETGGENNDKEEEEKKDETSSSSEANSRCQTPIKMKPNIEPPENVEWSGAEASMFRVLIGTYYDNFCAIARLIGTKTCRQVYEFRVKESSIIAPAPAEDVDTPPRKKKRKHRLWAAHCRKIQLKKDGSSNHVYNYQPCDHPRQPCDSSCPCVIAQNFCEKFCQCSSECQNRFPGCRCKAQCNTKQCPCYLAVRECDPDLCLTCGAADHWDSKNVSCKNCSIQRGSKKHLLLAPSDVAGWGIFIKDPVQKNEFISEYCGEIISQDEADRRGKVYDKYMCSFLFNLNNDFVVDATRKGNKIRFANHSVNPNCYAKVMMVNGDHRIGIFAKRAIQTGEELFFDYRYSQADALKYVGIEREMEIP

MDA-MB-231 [15] = experiment: Induction of apoptosis in human MDA-MB-231 cells assessed as induction of cleavage of caspase-3 at 10 to 20 umol/L incubated for 72 hrs by Western blot analysis; type: functional, cell-based; settings: dose 10-20 µmol/L
MDA-MB-231 [16] = experiment: Induction of autophagy in human MDA-MB-231 cells assessed as increase in LC3-II accumulation at 10 umol/L incubated for 24 hrs in presence of bafilomycin A1 by Western blot analysis; type: functional, cell-based; settings: dose 10.0 µmol/L
MDA-MB-231 [17] = experiment: Induction of autophagy in human MDA-MB-231 cells assessed as change in total LAMP2 expression at 10 umol/L measured after 24 hrs in presence of bafilomycin A1 by Western blot analysis; type: toxicity, cell-based; settings: mda-mb-231, 24 h, 10 µM, dose 10 µmol/L
MDA-MB-231 [18] = experiment: Cytotoxicity against human MDA-MB-231 cells assessed as reduction in cell viability measured after 72 hrs in presence of class III PI3K inhibitor 3-methyladenine by MTT assay; type: functional, cell-based
[19] = biological target: Histone-lysine N-methyltransferase EZH2 (Homo sapiens) (UniProt Q15910); experiment: Inhibition of EZH2 in human MDA-MB-231 cells assessed as reduction in H3K27-me3 level at 10 umol/L incubated for 72 hrs by Western blot analysis; type: cell-based; settings: dose 10.0 µmol/L
HepG2 [20] = experiment: […] in human HepG2 cells assessed as induction of LC3-II accumulation at 10 to 20 umol/L measured after 24 hrs by Western blot analysis; type: functional, cell-based; settings: dose 10-20 µmol/L; method in brief: as §1
[21] = biological target: Histone-lysine N-methyltransferase EZH2 (Homo sapiens) (UniProt Q15910); experiment: Inhibition of EZH2 in human A549 cells assessed as reduction in H3K27-me3 level at 10 umol/L incubated for 72 hrs by Western blot analysis; type: cell-based; settings: dose 10.0 µmol/L
HepG2 [22] = experiment: Potentiation of sorafenib-induced anticancer activity in human HepG2 cells assessed as increase in cleaved PARP expression at 10 umol/L measured after 72 hrs by Western blot analysis; type: functional, cell-based; settings: dose 10.0 µmol/L
Method in brief: (§4)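 HepG2 cells given 5 μmol/l sorafenib, with or without 10 μmol/l compound, for 72 h. Whole-cell lysates immunoblotted for PARP1, LC3B and β-actin.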

MDA-MB-231 [23] = experiment: Induction of autophagy in human MDA-MB-231 cells assessed as change in total LAMP2 expression at 10 umol/L measured after 24 hrs by Western blot analysis; type: toxicity, cell-based; settings: mda-mb-231, 24 h, 10 µM, dose 10 µmol/L
MDA-MB-231 [24] = experiment: Cytotoxicity against human MDA-MB-231 cells assessed as reduction in cell viability after 72 hr by MTT analysis; type: functional, cell-based; method in brief: as §2
HepG2 [25] = experiment: Cytotoxicity against human HepG2 cells assessed as effect on cell viability after 72 hrs by MTT analysis; type: functional, cell-based; method in brief: as §2
MDA-MB-231 [26] = experiment: Induction of autophagy in human MDA-MB-231 cells assessed as downregulation of p62 expression at 10 umol/L measured after 24 hrs in presence of bafilomycin A1 by Western blot analysis; type: functional, cell-based; settings: dose 10.0 µmol/L
MDA-MB-231 [27] = experiment: Induction of apoptosis in human MDA-MB-231 cells assessed as induction of cleavage of PARP at 10 to 20 umol/L incubated for 72 hrs by Western blot analysis; type: functional, cell-based; settings: dose 10-20 µmol/L
MDA-MB-231 [28] = experiment: Induction of apoptosis in human MDA-MB-231 cells assessed as reduction in pro-caspase-3 expression at 10 to 20 umol/L incubated for 72 hrs by Western blot analysis; type: functional, cell-based; settings: dose 10-20 µmol/L
MDA-MB-231 [29] = experiment: Induction of autophagy in human MDA-MB-231 cells assessed as reduction in expression of p62 at 10 umol/L incubated for 24 hrs by Western blot analysis; type: functional, cell-based; settings: dose 10.0 µmol/L
A549 [30] = experiment: […] in human A549 cells assessed as induction of LC3-II accumulation at 10 to 20 umol/L measured after 24 hrs in presence of bafilomycin A1 by Western blot analysis; type: functional, cell-based; settings: dose 10-20 µmol/L; method in brief: as §1
HepG2 [31] = experiment: Potentiation of sorafenib-induced anticancer activity in human HepG2 cells assessed as increase in LC3-II accumulation at 10 umol/L measured after 72 hrs by Western blot analysis; type: functional, cell-based; settings: dose 10.0 µmol/L; method in brief: as §4
A549 [32] = experiment: […] in human A549 cells assessed as induction of LC3-II accumulation at 10 to 20 umol/L measured after 24 hrs by Western blot analysis; type: functional, cell-based; settings: dose 10-20 µmol/L; method in brief: as §1

`CC(=O)O[C@H]1C(=O)[C@@]2(C)[C@H]([C@H](OC(=O)c3ccccc3)[C@]3(O)C[C@H](OC(=O)[C@H](O)[C@@H](NC(=O)c4ccccc4)c4ccccc4)C(C)=C1C3(C)C)[C@]1(OC(C)=O)CO[C@@H]1C[C@@H]2O` was tested, and the Activity (MDA-MB-231 [1]) was “Active”.
`COc1ccc2cc3[n+](cc2c1OC)CCc1cc2c(cc1-3)OCO2` was tested, and the Activity (MDA-MB-231 [2]) was “Active”.
In the case of `COc1cccc2c1C(=O)c1c(O)c3c(c(O)c1C2=O)C[C@@](O)(C(=O)CO)C[C@@H]3O[C@H]1C[C@H](N)[C@H](O)[C@H](C)O1`, the Activity (MDA-MB-231 [3]) is reported as “Active”, the Activity (MDA-MB-231 [4]) is reported as “Active” and the Activity (MDA-MB-231 [1]) is reported as “Active”.
In the case of `CCCc1cc(C)[nH]c(=O)c1CNC(=O)c1cc(-c2ccnc(N3CCN(C)CC3)c2)cc2c1cnn2C(C)C`, the Activity (HepG2 [5]) is reported as “Active”, the Activity (HepG2 [6]) is reported as “Active” and the Activity (HepG2 [7]) is reported as “Active”. For the same compound, the Activity (MDA-MB-231 [8]) was “Active”, the Activity (HepG2 [9]) was “inactive” and the Activity (A549 [10]) was “inactive”. For the same compound, the Activity (MDA-MB-231 [11]) was “Active”, the Activity (MDA-MB-231 [12]) was “inactive” and the Activity (MDA-MB-231 [13]) was “Active”. The inhibition [14] was “Active”, the Activity (MDA-MB-231 [15]) was “inactive” and the Activity (MDA-MB-231 [16]) was “Active”. For the same compound, the Activity (MDA-MB-231 [17]) was “Non-Toxic”, the Activity (MDA-MB-231 [18]) was “inactive” and the inhibition [19] was “Active”. For the same compound, the Activity (HepG2 [20]) was “Active”, the inhibition [21] was “Active” and the Activity (HepG2 [22]) was “Active”. The Activity (MDA-MB-231 [23]) was “Non-Toxic”, the Activity (MDA-MB-231 [24]) was “Dose-Dependent Effect” and the Activity (HepG2 [25]) was “Active”. The Activity (MDA-MB-231 [26]) was “inactive”, the Activity (MDA-MB-231 [27]) was “Active” and the Activity (MDA-MB-231 [2]) was “Active”. The Activity (MDA-MB-231 [28]) was “Active”, the Activity (MDA-MB-231 [29]) was “Active” and the Activity (A549 [30]) was “Active”. The Activity (HepG2 [31]) was “Active” and the Activity (A549 [32]) was “Active”.
With `COc1cc([C@@H]2c3cc4c(cc3[C@@H](O[C@@H]3O[C@@H]5CO[C@@H](C)O[C@H]5[C@H](O)[C@H]3O)[C@H]3COC(=O)[C@H]23)OCO4)cc(OC)c1O` the Activity (MDA-MB-231 [2]) was “Active”.
